Data: ChEMBL document CHEMBL1921751, “Discovery of small molecules that enhance astrocyte differentiation in rat fetal neural stem cells” (Bioorg Med Chem Lett, 2011)
Calls of active or inactive are those of the source. The rule behind the calls is not given here.

How the values were obtained:
NSC [1] = assay: Induction of Sprague-Dawley rat embryonic cortex NSC differentiation assessed as GFAP-positive cells at 5 uM after 4 days by immunocytochemistry analysis relative to control; format: functional
Procedure, shortened: (§1)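 E14 rat cortical NSCs were grown as neurospheres, dissociated and plated on poly-D-lysine in growth-factor-free medium with 2% B27. They received 5 µM compound or 0.05% DMSO at 37 °C, 5% CO2, for 4 days. Cells were fixed in 4% PFA, stained with anti-GFAP or TuJ1 plus Cy3 secondary, and DAPI-counterstained. Positive/DAPI cells in random fields were normalised to control; mean±SEM, n=6, t-test.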

NSC [2] = assay: Induction of Sprague-Dawley rat embryonic cortex NSC differentiation assessed as TuJ1-positive cells at 5 uM after 4 days by immunocytochemistry analysis; format: functional, cell-based; procedure, shortened: as §1
NSC [3] = assay: Induction of GFAP mRNA expression in Sprague-Dawley rat embryonic cortex NSC at 5 uM after 1 day by RT-PCR analysis relative to control; format: functional
Procedure, shortened: (§2)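 First-strand cDNA was made from 2 µg total RNA using oligo(dT) primers and RevertAid reverse transcriptase. PCR ran 94 °C 5 min, then 26 cycles of 94 °C, 55–58 °C and 72 °C (0.5 min each), with a final 72 °C extension for 10 min.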

NSC [4] = assay: Induction of S100 mRNA expression in Sprague-Dawley rat embryonic cortex NSC at 5 uM after 1 day by RT-PCR analysis relative to control; format: functional; procedure, shortened: as §2
NSC [5] = assay: Induction of beta3 tubulin mRNA expression in Sprague-Dawley rat embryonic cortex NSC at 5 uM after 1 day by RT-PCR analysis; format: functional, cell-based; procedure, shortened: as §2
NSC [6] = assay: Cytotoxicity against Sprague-Dawley rat embryonic cortex NSC assessed as changes in morphology at 5 uM after 4 days by microscopic analysis; format: cell-based; details: 96 h
NSC [7] = assay: Cytotoxicity against Sprague-Dawley rat embryonic cortex NSC assessed as reduction in nuclei count at 5 uM after 4 days using DAPI staining by fluorescent microscopic analysis; format: cell-based; details: 96 h

O=S(=O)(Cc1ccccc1)NC(c1ccc(F)cc1)c1nnc(-c2ccccc2)o1 (configuration not stated)
Activity (NSC [1]): Active | Activity (NSC [2]): inactive | Activity (NSC [3]): Active | Activity (NSC [4]): Active | Activity (NSC [5]): inactive

O=S(=O)(NC(c1ccc(F)cc1)c1nnc(-c2ccccc2)o1)c1ccccc1 (configuration not stated)
Activity (NSC [1]): Active | Activity (NSC [2]): inactive | Activity (NSC [3]): Active | Activity (NSC [4]): Active | Activity (NSC [5]): inactive

O=C(Cc1ccccc1)NC(c1ccccc1)c1nnc(-c2ccccc2)o1 (configuration not stated)
fold change (FC) (NSC [1]): 2 | Activity (NSC [2]): inactive | Activity (NSC [6]): Non-toxic | Activity (NSC [7]): Non-toxic | fold change (FC) (NSC [3]): 2 | fold change (FC) (NSC [4]): 2 | Activity (NSC [5]): inactive

CC(C)(C)OC(=O)NC(c1ccc(F)cc1)c1nnc(-c2ccccc2)o1 (configuration not stated)
Activity (NSC [1]): Active | Activity (NSC [2]): inactive | Activity (NSC [3]): Active | Activity (NSC [4]): Active | Activity (NSC [5]): inactive

O=C(Cc1ccccc1)NC(c1ccc(F)cc1)c1nnc(-c2ccccc2)o1 (configuration not stated)
fold change (FC) (NSC [1]): 2 | Activity (NSC [2]): inactive | fold change (FC) (NSC [3]): 2 | fold change (FC) (NSC [4]): 2 | Activity (NSC [5]): inactive

O=C(NC(c1ccc(F)cc1)c1nnc(-c2ccccc2)o1)c1ccccc1 (configuration not stated)
Activity (NSC [1]): Active | Activity (NSC [2]): inactive | Activity (NSC [3]): Active | Activity (NSC [4]): Active | Activity (NSC [5]): inactive
